The values that follow come from ChEMBL document CHEMBL2010692, “Inhibitory effect of novel S,N-bisphosphonates on some carcinoma cell lines, osteoarthritis, and chronic inflammation” (Eur J Med Chem, 2012).

For one data set, the system named is MCF7. The data set is described as follows: Cytotoxicity against human MCF7 cells after 48 hrs by SRB assay. The following applies: MCF7, 48 h. It is filed as functional, cell-based. In a few lines: (§1)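 Cells were seeded at 10^4 per well and allowed to attach for 24 h. They were then exposed to four compound concentrations (5, 12.5, 25, 50), each in triplicate wells, for 48 h at 37 °C in 5% CO2. Cells were fixed and stained with sulforhodamine B, washed with acetic acid, and bound dye was recovered in Tris-EDTA pH 7.4 and read on a plate reader. IC50 was taken from survival curves using the triplicate means.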
In general terms: Sulforhodamine B stains cellular protein and so reports cell mass.

The subject of another data set is HeLa. The data set is described as follows: Cytotoxicity against human HeLa cells after 48 hrs by SRB assay. It is filed as functional, cell-based. Put shortly:
as §1

Another data set has as its system HepG2. Nature of the data set: Cytotoxicity against human HepG2 cells after 48 hrs by SRB assay. The note with it: HepG2, 48 h. It is filed as functional, cell-based. Put shortly:
as §1

The subject of a further data set is HCT-116. Nature of the data set: Cytotoxicity against human HCT116 cells after 48 hrs by SRB assay. It is filed as functional, cell-based. The following applies: HCT-116, 48 h. Put shortly:
as §1

For data set [1], the system named is Rattus norvegicus. The data set is described as follows: Antiarthritic activity in complete Freund's adjuvant-induced rat arthritis model assessed as reduction of paw volume in injected paw at 50 mg/kg, sc qd for 28 days. In kind it is functional. The note with it: 672 h, route subcutaneous. Put shortly: (§2)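 Rat adjuvant-induced polyarthritis. Compounds were dissolved or suspended in sterile saline, sonicated as needed, brought to pH 7.0 with NaOH, and kept as frozen aliquots, fresh each dosing day. Dosing was sc once daily for 28 days, by body weight. The arthritic control group got vehicle sc. Injected and noninjected hindpaw volumes were measured on day 28 by mercury displacement plethysmography and expressed as % inhibition.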

Data set [2] concerns Rattus norvegicus. The data set is described as follows: Antiarthritic activity in complete Freund's adjuvant-induced rat arthritis model assessed as reduction of paw volume in injected paw at 30 mg/kg, sc qd for 28 days. In kind it is functional. The following applies: 672 h, route subcutaneous. Put shortly: as §2
In data set [3] the test system is Rattus norvegicus. The data set is described as follows: Antiarthritic activity in complete Freund's adjuvant-induced rat arthritis model assessed as reduction of paw volume in injected paw at 20 mg/kg, sc qd for 28 days. It is filed as functional. The following applies: 672 h, route subcutaneous. Put shortly:
as §2

The subject of data set [4] is Rattus norvegicus. Nature of the data set: Antiarthritic activity in complete Freund's adjuvant-induced rat arthritis model assessed as reduction of paw volume in injected paw at 10 mg/kg, sc qd for 28 days. In kind it is functional. The note with it: 672 h, route subcutaneous. Put shortly:
as §2

For data set [5], the system named is Rattus norvegicus. The data set is described as follows: Antiarthritic activity in complete Freund's adjuvant-induced rat arthritis model assessed as reduction of paw volume in non-injected paw at 50 mg/kg, sc qd for 28 days. In kind it is functional. The note with it: 672 h, route subcutaneous. In a few lines:
as §2

For data set [6], the system named is Rattus norvegicus. Nature of the data set: Antiarthritic activity in complete Freund's adjuvant-induced rat arthritis model assessed as reduction of paw volume in non-injected paw at 30 mg/kg, sc qd for 28 days. It is filed as functional. The note with it: 672 h, route subcutaneous. In a few lines:
as §2

The test system of data set [7] is Rattus norvegicus. The data set is described as follows: Antiarthritic activity in complete Freund's adjuvant-induced rat arthritis model assessed as reduction of paw volume in non-injected paw at 20 mg/kg, sc qd for 28 days. In kind it is functional. The note with it: 672 h, route subcutaneous. In a few lines: as §2
In data set [8] the test system is Rattus norvegicus. The data set is described as follows: Antiarthritic activity in complete Freund's adjuvant-induced rat arthritis model assessed as reduction of paw volume in non-injected paw at 10 mg/kg, sc qd for 28 days. The following applies: 672 h, route subcutaneous. In kind it is functional. Put shortly:
as §2

Data set [9] concerns Mus musculus. The data set is described as follows: Antiinflammatory activity in methylated bovine serum albumin sensitized delayed-type hypersensitivity granuloma mouse model assessed as reduction of granuloma dry weight at 100 mg/kg, sc qd for 9 days. It is filed as functional. The following applies: 216 h, route subcutaneous. Put shortly: (§3)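 Groups of 10 female mice (25 g) were sensitized sc over the inguinal lymph node with mBSA emulsion in saline, Freund's incomplete adjuvant and dextran. Three weeks later, two 6-mm hydroxyapatite discs soaked in mBSA (30 mg/mL saline) were implanted sc in the dorsum. Compounds at pH 7.4 were given sc into the scruff at 0.1 mL/10 g, daily from implantation to day 9. Granuloma wet and dry weights were recorded as % inhibition.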

In data set [10] the test system is Mus musculus. The data set is described as follows: Antiinflammatory activity in methylated bovine serum albumin sensitized delayed-type hypersensitivity granuloma mouse model assessed as reduction of granuloma dry weight at 60 mg/kg, sc qd for 9 days. It is filed as functional. The note with it: 216 h, route subcutaneous. Put shortly:
as §3

For data set [11], the system named is Mus musculus. Nature of the data set: Antiinflammatory activity in methylated bovine serum albumin sensitized delayed-type hypersensitivity granuloma mouse model assessed as reduction of granuloma dry weight at 25 mg/kg, sc qd for 9 days. In kind it is functional. The following applies: 216 h, route subcutaneous. In a few lines:
as §3

Data set [12] concerns Mus musculus. Nature of the data set: Antiinflammatory activity in methylated bovine serum albumin sensitized delayed-type hypersensitivity granuloma mouse model assessed as reduction of granuloma wet weight at 100 mg/kg, sc qd for 9 days. In kind it is functional. The following applies: 216 h, route subcutaneous. In a few lines: as §3
Data set [13] deals with Mus musculus. The data set is described as follows: Antiinflammatory activity in methylated bovine serum albumin sensitized delayed-type hypersensitivity granuloma mouse model assessed as reduction of granuloma wet weight at 60 mg/kg, sc qd for 9 days. The note with it: 216 h, route subcutaneous. In kind it is functional. Put shortly:
as §3

Data set [14] concerns Mus musculus. Nature of the data set: Antiinflammatory activity in methylated bovine serum albumin sensitized delayed-type hypersensitivity granuloma mouse model assessed as reduction of granuloma wet weight at 25 mg/kg, sc qd for 9 days. In kind it is functional. The following applies: 216 h, route subcutaneous. In a few lines:
as §3

For data set [15], the system named is Mus musculus. The data set is described as follows: Toxicity in albino mouse assessed as mortality at 500 to 1000 mg/kg, […] after 24 hrs. The following applies: in vivo. Also noted: dose 500-1000 mg/kg. In kind it is organism-based. In a few lines: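 Albino mice (20-25 g) were split into 6 groups of 8. Compounds were given at 500, 750 and 1000 mg/kg; controls received buffer only. Toxic symptoms, mortality and postmortem findings were recorded 24 h after administration. LD50 was calculated by the Dm − Σ(z×d)/n formula.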

Data set [16] relates to Mus musculus. Nature of the data set: Toxicity in albino mouse assessed as toxic symptoms at 500 to 1000 mg/kg, ip after 24 hrs. The following applies: in vivo.

Some results are limits rather than exact numbers.

In general, IC50 refers to the midpoint of a concentration-inhibition curve. On to `CCOP(=O)(OCC)C1(P(=O)(OCC)OCC)N=C(c2ccc(C)cc2)c2ccccc2C1=S`, for which the IC50 with MCF7 came to 30.4 µM; with HeLa, 26.7 µM; in the data set with HepG2, 25.2 µM; with HCT-116 it was 18.3 µM.
One may read the inhibition in vivo as the percentage by which the read-out fell short of the control. As to `CCOP(=O)(OCC)C1(P(=O)(OCC)OCC)C(=S)c2ccccc2N=C1c1ccccc1`, the IC50 was 15.6 µM in the data set with MCF7, 27.1 µM with HeLa, 20.4 µM in the data set with HepG2 and 22.8 µM in the data set on HCT-116. Moreover, the inhibition in vivo at 50 mg/kg in the data set on Rattus norvegicus [1] was determined as 28%; in the data set on Rattus norvegicus [5], 70%. Also, the values for the inhibition in vivo at 30 mg/kg in the data set with Rattus norvegicus [2] and with Rattus norvegicus [6] were 30% and 68%, respectively. Besides, the inhibition in vivo at 20 mg/kg is 12% in the data set with Rattus norvegicus [3] and 60% in the data set on Rattus norvegicus [7]. Further, the figures for the inhibition in vivo at 10 mg/kg in the data set on Rattus norvegicus [4] and in the data set with Rattus norvegicus [8] were less than 5% and 40%, respectively. The figures for the inhibition in vivo at 100 mg/kg with Mus musculus [9] and with Mus musculus [12] were 48% and 43%, respectively. Besides, the figures for the inhibition in vivo at 60 mg/kg with Mus musculus [10] and in the data set on Mus musculus [13] were 32% and 35%, respectively. Besides, the inhibition in vivo at 25 mg/kg in the data set on Mus musculus [11] was 22%; in the data set with Mus musculus [14], 13%.
Regarding `CCOP(=O)(OCC)C1(P(=O)(OCC)OCC)C(=S)c2ccccc2N1C`, the IC50 in the data set on MCF7 is 16.5 µM; in the data set on HeLa it was 15.2 µM; in the data set on HepG2, 14.7 µM; with HCT-116 it was 8.27 µM. Besides, the inhibition in vivo at 50 mg/kg with Rattus norvegicus [1] came out at 30%; in the data set with Rattus norvegicus [5], 68%. Moreover, the values for the inhibition in vivo at 30 mg/kg in the data set with Rattus norvegicus [2] and with Rattus norvegicus [6] were 32% and 70%, respectively. Further, the inhibition in vivo at 20 mg/kg was found to be 23% with Rattus norvegicus [3] and 55% with Rattus norvegicus [7]. Moreover, the inhibition in vivo at 10 mg/kg in the data set on Rattus norvegicus [4] came out at 15%; with Rattus norvegicus [8] it was 45%. Further, the inhibition in vivo at 100 mg/kg came out at 48% in the data set with Mus musculus [9] and 38% with Mus musculus [12]. Besides, the inhibition in vivo at 60 mg/kg in the data set with Mus musculus [10] and in the data set on Mus musculus [13] was 45% throughout. Further, the inhibition in vivo at 25 mg/kg in the data set with Mus musculus [11] was 36%; with Mus musculus [14] it was 33%. Further, the Activity entry in the data set with Mus musculus [15] and with Mus musculus [16] was “Non-toxic” throughout.
